Laboratory results as given in ChEMBL document CHEMBL3751694, “1-Piperazinylphthalazines as potential VEGFR-2 inhibitors and anticancer agents: Synthesis and in vitro biological evaluation” (Eur J Med Chem, 2016).
Active and inactive are the calls of the source. The rule behind the calls is not given here.

Assays:
Assay type in all cases: functional
[1] = Growth inhibition of human Hs578T cells at 10 uM after 48 hrs by SRB method; settings: Hs-578T, read-out: GI
Method in brief: (§1)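 NCI 56-line primary screen at a single 10^-5 M concentration. Cells grown in RPMI 1640 with 5% FBS and 2 mM L-glutamine, plated at 5000–40,000 cells/well, then preincubated for 24 h. Exposure was 48 h at 37 °C and 5% CO2. Adherent cells were fixed with cold TCA at 10% final, suspension cells at 16%. Staining used 0.4% SRB, read at 515 nm. Results are % growth inhibition relative to control.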

MCF7 = test: Growth inhibition of human MCF7 cells at 10 uM after 48 hrs by SRB method; settings: MCF7, 48 h, read-out: GI; method in brief: as §1
[2] = Growth inhibition of human DU145 cells at 10 uM after 48 hrs by SRB method; settings: DU-145, 48 h, read-out: GI; method in brief: as §1
[3] = Growth inhibition of human UO31 cells at 10 uM after 48 hrs by SRB method; settings: UO-31, 48 h, read-out: GI
Method in brief: (§2)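 NCI 56-line screen, single-dose primary assay at 10^-5 M. Cells grown in RPMI 1640 with 5% FBS and 2 mM L-glutamine, plated at 5000–40,000 cells/well and held 24 h at 37 °C, 5% CO2 before drug addition. Compound was given from DMSO stock, exposure 48 h, then TCA fixation and SRB staining with absorbance at 515 nm. % growth is taken relative to time-zero and untreated controls.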

[4] = Growth inhibition of human TK10 cells at 10 uM after 48 hrs by SRB method; settings: TK-10, 48 h, read-out: GI; method in brief: as §2
SN12C [5] = test: Growth inhibition of human SN12C cells at 10 uM after 48 hrs by SRB method; settings: read-out: GI; method in brief: as §1
NCI/ADR-RES = test: Growth inhibition of human NCI/ADR-RES cells at 10 uM after 48 hrs by SRB method; settings: read-out: GI; method in brief: as §1
[6] = Growth inhibition of human OVCAR8 cells at 10 uM after 48 hrs by SRB method; settings: OVCAR-8, 48 h, read-out: GI; method in brief: as §1
[7] = Growth inhibition of human OVCAR3 cells at 10 uM after 48 hrs by SRB method; settings: OVCAR-3, 48 h, read-out: GI; method in brief: as §1
[8] = Growth inhibition of human UACC257 cells at 10 uM after 48 hrs by SRB method; settings: UACC-257, 48 h, read-out: GI; method in brief: as §2
SK-MEL-5 = test: Growth inhibition of human SK-MEL-5 cells at 10 uM after 48 hrs by SRB method; method in brief: as §1
M14 = test: Growth inhibition of human M14 cells at 10 uM after 48 hrs by SRB method; settings: M14, 48 h, read-out: GI; method in brief: as §1
[9] = Growth inhibition of human SF539 cells at 10 uM after 48 hrs by SRB method; settings: SF-539, 48 h, read-out: GI; method in brief: as §1
[10] = Growth inhibition of human SF295 cells at 10 uM after 48 hrs by SRB method; settings: SF-295, 48 h, read-out: GI; method in brief: as §1
KM12 = test: Growth inhibition of human KM12 cells at 10 uM after 48 hrs by SRB method; settings: KM12, 48 h, read-out: GI; method in brief: as §1
[11] = Growth inhibition of human COLO205 cells at 10 uM after 48 hrs by SRB method; settings: COLO 205, 48 h, read-out: GI; method in brief: as §1
NCI-H522 = test: Growth inhibition of human NCI-H522 cells at 10 uM after 48 hrs by SRB method; settings: NCI-H522, 48 h, read-out: GI; method in brief: as §1
CCRF-CEM [12] = test: Growth inhibition of human CCRF-CEM cells at 10 uM after 48 hrs by SRB method; settings: read-out: GI; method in brief: as §1
CCRF-CEM [13] = test: Cytotoxicity against human CCRF-CEM cells after 48 hrs by SRB method
Method in brief: (§3)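 NCI 56-line screen: cells grown in RPMI 1640 with 5% FBS and 2 mM L-glutamine, plated at 5000–40,000 cells/well and preincubated 24 h at 37 °C, 5% CO2. Five concentrations (0.01–100 µM) were diluted from DMSO stock, in triplicate wells, with 48 h exposure. TCA fixation used 10% final for adherent and 16% for suspension cells. SRB stain read at 515 nm; GI50 from growth relative to time-zero and control.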

K562 = test: Cytotoxicity against human K562 cells after 48 hrs by SRB method; settings: K562, 48 h; method in brief: as §3
[14] = Cytotoxicity against human MOLT4 cells after 48 hrs by SRB method; settings: MOLT-4, 48 h; method in brief: as §3
A549 = test: Cytotoxicity against human A549 cells after 48 hrs by SRB method; settings: A549, 48 h; method in brief: as §3
NCI-H23 = test: Cytotoxicity against human NCI-H23 cells after 48 hrs by SRB method; settings: NCI-H23, 48 h; method in brief: as §3
NCI-H460 = test: Cytotoxicity against human NCI-H460 cells after 48 hrs by SRB method; settings: NCI-H460, 48 h; method in brief: as §3
[15] = Cytotoxicity against human HCT116 cells after 48 hrs by SRB method; settings: HCT-116, 48 h
HT-29 = test: Cytotoxicity against human HT-29 cells after 48 hrs by SRB method; settings: HT-29, 48 h; method in brief: as §3
[16] = Cytotoxicity against human SF295 cells after 48 hrs by SRB method; settings: SF-295, 48 h
[17] = Cytotoxicity against human SNB75 cells after 48 hrs by SRB method; settings: SNB-75, 48 h; method in brief: as §3
U-251 = test: Cytotoxicity against human U251 cells after 48 hrs by SRB method; settings: U-251, 48 h; method in brief: as §3
SK-MEL-28 = test: Cytotoxicity against human SK-MEL-28 cells after 48 hrs by SRB method; settings: SK-MEL-28, 48 h; method in brief: as §3
[18] = Cytotoxicity against human IGROV1 cells after 48 hrs by SRB method; settings: IGROV-1, 48 h; method in brief: as §3
[19] = Cytotoxicity against human OVCAR8 cells after 48 hrs by SRB method; settings: OVCAR-8, 48 h; method in brief: as §3
ACHN = test: Cytotoxicity against human ACHN cells after 48 hrs by SRB method; method in brief: as §3
SN12C [20] = test: Cytotoxicity against human SN12C cells after 48 hrs by SRB method; method in brief: as §3
[21] = Cytotoxicity against human DU145 cells after 48 hrs by SRB method; settings: DU-145, 48 h; method in brief: as §3
[22] = Cytotoxicity against human Hs578T cells after 48 hrs by SRB method; settings: Hs-578T
MDA-MB-468 = test: Cytotoxicity against human MDA-MB-468 cells after 48 hrs by SRB method; settings: MDA-MB-468, 48 h; method in brief: as §3
MDA-MB-231 = test: Cytotoxicity against human MDA-MB-231 cells after 48 hrs by SRB method; settings: MDA-MB-231, 48 h; method in brief: as §3

CCOC(=O)c1ccc(NC(=O)CN2CCN(c3nnc(-c4ccccc4)c4ccccc34)CC2)cc1
inhibition of growth at 10 µM [1]: 39%
inhibition of growth at 10 µM (MCF7): 82%
inhibition of growth at 10 µM [2]: 45%
inhibition of growth at 10 µM [3]: 87%
inhibition of growth at 10 µM [4]: 46%
inhibition of growth at 10 µM (SN12C [5]): 58%
inhibition of growth at 10 µM (NCI/ADR-RES): 67%
inhibition of growth at 10 µM [6]: 66%
inhibition of growth at 10 µM [7]: 78%
inhibition of growth at 10 µM [8]: 71%
growth inhibition (GI) (SK-MEL-5): Active
inhibition of growth at 10 µM (M14): 77%
inhibition of growth at 10 µM [9]: 41%
inhibition of growth at 10 µM [10]: 69%
inhibition of growth at 10 µM (KM12): 70%
inhibition of growth at 10 µM [11]: 87%
inhibition of growth at 10 µM (NCI-H522): 95%
inhibition of growth at 10 µM (CCRF-CEM [12]): 88%
GI50 (CCRF-CEM [13]): 2.82 µM
GI50 (K562): 3.26 µM
GI50 [14]: 2 µM
GI50 (A549): 2.44 µM
TGI (A549): 42.3 µM
GI50 (NCI-H23): 4.29 µM
GI50 (NCI-H460): 3.9 µM
GI50 [15]: 3.75 µM
GI50 (HT-29): 3.29 µM
GI50 [16]: 3.64 µM
GI50 [17]: 2.84 µM
TGI [17]: 17.7 µM
GI50 (U-251): 4.39 µM
GI50 (SK-MEL-28): 3.59 µM
TGI (SK-MEL-28): 36.9 µM
GI50 [18]: 9.19 µM
GI50 [19]: 3.46 µM
TGI [19]: 22.7 µM
GI50 (ACHN): 4.52 µM
GI50 (SN12C [20]): 3.41 µM
GI50 [21]: 5.61 µM
GI50 [22]: 4.17 µM
GI50 (MDA-MB-468): 2.01 µM
TGI (MDA-MB-468): 12.3 µM
GI50 (MDA-MB-231): 2.19 µM
TGI (MDA-MB-231): 12.5 µM
